Rows were chosen to be rich in hits. Some 4.2% of all compounds tested hit in one or more screens of this group.
TAAR1 agonist = human TAAR1 agonism; CHO RD-HGA16 TAAR1, Fluo-8 calcium fluorescence; vehicle wells 0%, saturating PEA agonist 100%; activation, % at 3 µM; 360,000 tested, 0.99% active;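 active = activation above the mean activation of all test compounds in the run plus 3 SD, cut at about 38% in these data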
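test system = CHO RD-HGA16 cells carrying human TAAR1 plus Gα16 | schedule = 17-24 h seeding, 75 min 37 °C dye, 30 min RT | compound dosing = 3 µM single concentration | control set = DMSO and PEA EC100 | replicates = n 1 | signal = Fluo-8 fluorescence, 5 s baseline then 140 s kinetic read | measure = percent activation vs PEA EC100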
GalR3 antagonist = human GalR3 antagonism; O60755; HEK293 GalR3-CNG cAMP membrane potential fluorescence; galR3 body fused to GalR1 C-terminus; inhibition, % at 3 µM; 360,000 tested, 0.44% active;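 active = inhibition above the screen-wide average plus 3 SD, cut at about 13% in these data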;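 also: forskolin and galanin both at EC90 stimulate the cells; cAMP rise reported by CNG channel membrane potential dye signal; 0% = forskolin plus galanin with DMSO and 100% = forskolin alone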
OX1R antag-1 = antagonists of human orexin 1 receptor. 330,000 tested, 0.43% active. inhibition, % at 5 µM. CHO/OX1R cells, Fluo-8 calcium fluorescence, orexin A;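 active = inhibition above its plate's threshold, mean inhibition of all tested compounds on the plate plus 3 SD, cut at about 37% in these data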;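 also: 0% = orexin A challenge wells and 100% = SB-334867-A antagonist wells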
Target sequence (O43613 whole entry, looked up): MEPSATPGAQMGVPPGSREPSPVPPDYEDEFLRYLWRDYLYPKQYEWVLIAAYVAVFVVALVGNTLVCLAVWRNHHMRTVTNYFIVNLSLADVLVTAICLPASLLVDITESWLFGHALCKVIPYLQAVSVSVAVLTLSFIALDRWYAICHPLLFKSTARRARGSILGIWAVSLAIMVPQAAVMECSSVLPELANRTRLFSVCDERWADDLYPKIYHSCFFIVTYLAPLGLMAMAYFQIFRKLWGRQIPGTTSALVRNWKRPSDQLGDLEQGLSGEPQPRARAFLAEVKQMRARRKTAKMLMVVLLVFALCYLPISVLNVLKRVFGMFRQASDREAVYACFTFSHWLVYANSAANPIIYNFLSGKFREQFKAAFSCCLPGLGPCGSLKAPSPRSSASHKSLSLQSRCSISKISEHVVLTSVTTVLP
OX1R antag-2 = OX1R (human) antagonism. O43613. OX1R-expressing cells, FRET antagonist read-out. inhibition, % at 6.6 µM. 330,000 tested, 1.8% active. AID 485270; in the data active = inhibition mostly above about 38%, no sharp cut-off; inactive = mostly below about 40%;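 also: 0% = agonist challenge alone and 100% = reference antagonist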
CHO parental Ca = signal in parental CHO cells, OX1R antagonist counter-screen; parental CHO-K1, ATP-induced calcium, Fluo-8 fluorescence; inhibition, % at 5.6 µM; 330,000 tested, 0.63% active;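 active = inhibition above that plate's mean sample inhibition plus 3 SD, cut at about 26% in these data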;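 also: 0% = ATP-challenged DMSO wells and 100% = DMSO wells without ATP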
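Assay system – parental CHO cells · Reagent – ATP stimulus · Detection – intracellular calcium via Fluo-8 no-wash fluorescent dye · Evaluation – percent inhibition of ATP-evoked calcium rise, normalized to controls · Controls – ATP wells versus no-ATP DMSO wells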
TAAR1 antagonist = antagonists of human TAAR1; inhibition, % at 3 µM; Q96RJ0; CHO RD-HGA16 TAAR1, Fluo-8 calcium fluorescence, antagonist; 360,000 tested, 1.5% active; AID 624466;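 active = inhibition above a per-plate cutoff, the mean inhibition of test compounds on that plate plus 3 SD, cut at about 49% in these data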;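 also: 0% = DMSO plus EC80 beta-PEA response and 100% = DMSO alone without agonist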
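Test system: RD-HGA16 CHO cells with stable hTAAR1 and Gα16 / Probe or stimulus: EC80 β-phenethylamine stimulus / Times: seeding 17-24 h prior, 75-min 37 °C, 30-min RT dye loading / Detection: Fluo-8 calcium-sensitive fluorescence / Read-out basis: % inhibition scaled between DMSO and EC80 PEA controls / Repeats: singlicate, one well per test compound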
Starred values were filed as active, the others as inactive.

O=C(NCC(c1ccco1)N1CCc2ccccc2C1)c1cccc(Br)c1 (stereo unspecified) was read as TAAR1 agonist 38*, GalR3 antagonist -1, OX1R antag-1 -31, OX1R antag-2 33, CHO parental Ca -26 and TAAR1 antagonist -1.
O=C(CCN1C(=O)c2ccc([N+](=O)[O-])cc2C1=O)Nc1ccc(O)cc1C(=O)O was read as TAAR1 agonist 14, GalR3 antagonist -2, OX1R antag-1 -14, OX1R antag-2 56*, CHO parental Ca -6 and TAAR1 antagonist 1.
`N#Cc1c(NC(=S)NC(=O)c2ccccc2)sc2c1CCN(CCc1ccccc1)C2` gave OX1R antag-1 36, OX1R antag-2 26 and CHO parental Ca 36*.
Cc1cccc(C(=O)Nc2nnc(-c3cccnc3)o2)c1 was read as TAAR1 agonist 1, GalR3 antagonist 0, OX1R antag-1 -18, OX1R antag-2 16, CHO parental Ca -2 and TAAR1 antagonist -10.
For Cc1ccc([C@@H]2CC=C(C(=O)O)[C@H](c3ccccc3)N2S(=O)(=O)c2ccccc2C)cc1 the results were TAAR1 agonist 2, GalR3 antagonist -4, OX1R antag-1 33, OX1R antag-2 54*, CHO parental Ca -15 and TAAR1 antagonist 8.
`COc1ccc(NC(=O)CSc2nnc(-c3cc(C)[nH]n3)n2N)cc1` gave TAAR1 agonist 12, GalR3 antagonist 3, OX1R antag-1 0, OX1R antag-2 -2, CHO parental Ca -4 and TAAR1 antagonist -13.
`O=C(OCc1ccccn1)c1ccc(COc2ccc3ccccc3c2)o1` gave TAAR1 agonist 0, GalR3 antagonist 0, OX1R antag-1 40, OX1R antag-2 5, CHO parental Ca 48* and TAAR1 antagonist 19.
`O=C(c1ccccc1Nc1ccc(SC(F)F)cc1)N1CCCCC1` gave TAAR1 agonist 2, GalR3 antagonist -5, OX1R antag-1 -30, OX1R antag-2 10, CHO parental Ca -16 and TAAR1 antagonist 9.
Screening CC(=O)N1CCc2cc(C(=O)CN3CCN(C(=O)c4ccco4)CC3)ccc21 returned OX1R antag-1 -10, OX1R antag-2 8 and CHO parental Ca -12.
For CCc1ccc[n+](-c2[nH]c(=O)sc2/C=N/N=C(\[O-])c2ccncc2)c1 the results were TAAR1 agonist 0, GalR3 antagonist -7, OX1R antag-1 -14, OX1R antag-2 40*, CHO parental Ca -7 and TAAR1 antagonist 0.
`CCOC(=O)c1c2c(n(Cc3ccccc3)c1C)C(=O)C(=O)c1ccccc1-2` gave TAAR1 agonist 3, GalR3 antagonist -4 and TAAR1 antagonist 55*.
`O=C1C(=O)N(CCN2CCOCC2)C(c2ccccn2)/C1=C(/O)c1ccc(F)cc1` (stereo unspecified) gave TAAR1 agonist 10, GalR3 antagonist -2, OX1R antag-1 -6, OX1R antag-2 43*, CHO parental Ca -4 and TAAR1 antagonist 13.
Cc1c(C(=O)Nc2nccs2)oc2ccc(Br)cc12 was read as TAAR1 agonist -1, GalR3 antagonist -5, OX1R antag-1 -11, OX1R antag-2 11, CHO parental Ca -11 and TAAR1 antagonist 4.
Screening CC(C)(C)c1ccc(NC(=O)COC(=O)C2(C)CC2(Cl)Cl)cc1 (stereo unspecified) returned TAAR1 agonist 8, GalR3 antagonist -3, OX1R antag-1 -6, OX1R antag-2 18, CHO parental Ca 3 and TAAR1 antagonist 52*.
Cc1cc(/C=C2/SC(=S)N(c3ccc([N+](=O)[O-])cc3)C2=O)c(C)n1-c1cccnc1 was read as TAAR1 agonist 7, GalR3 antagonist 0, OX1R antag-1 -3, OX1R antag-2 18, CHO parental Ca 8 and TAAR1 antagonist -8.
Screening CC(C)c1ccc(NC(=O)C(c2ccc3c(c2)OCO3)N2CCCCC2)cc1 (stereo unspecified) returned TAAR1 agonist 6, GalR3 antagonist 1, OX1R antag-1 -38, OX1R antag-2 2, CHO parental Ca -5 and TAAR1 antagonist -8.
Screening Cc1ccc(S(=O)(=O)c2c(C)nn(C(C)(C)C)c2OC(=O)CC(C)C)cc1 returned TAAR1 agonist 0, GalR3 antagonist -4, OX1R antag-1 -12, OX1R antag-2 16, CHO parental Ca 31* and TAAR1 antagonist -36.
CN(C1CCCCC1)S(=O)(=O)c1ccc(NC(=O)c2ccco2)cc1 was read as TAAR1 agonist 17, GalR3 antagonist 0, OX1R antag-1 -14, OX1R antag-2 26, CHO parental Ca -23 and TAAR1 antagonist 17.
`C[C@@H](C(=O)Nc1nccs1)N1C(=O)C2CC=CCC2C1=O` (stereo partly specified) gave TAAR1 agonist 2, GalR3 antagonist 4, OX1R antag-1 -23, OX1R antag-2 10, CHO parental Ca -11 and TAAR1 antagonist -20.
`COc1ccccc1N(CC(=O)Nc1cc(S(=O)(=O)N(C)C)ccc1C)S(=O)(=O)c1cccs1` gave TAAR1 agonist 2, GalR3 antagonist 0, OX1R antag-1 26, OX1R antag-2 34*, CHO parental Ca -16 and TAAR1 antagonist 8.
N#CC(=Cc1ccc(-c2ccccc2)cc1)C(=O)c1ccccc1 was read as TAAR1 agonist 0, GalR3 antagonist 4 and TAAR1 antagonist 26.
Screening CC(=O)C1=C(C)Nc2ncnn2C1c1ccc(Cl)cc1 (stereo unspecified) returned TAAR1 agonist 1, GalR3 antagonist -4, OX1R antag-1 -21, OX1R antag-2 11, CHO parental Ca 0 and TAAR1 antagonist -19.
For Cc1ccccc1NS(=O)(=O)c1ccc(C(=O)NCCCN2CCOCC2)cc1 the results were TAAR1 agonist 2, GalR3 antagonist 0, OX1R antag-1 -11, OX1R antag-2 7, CHO parental Ca -5 and TAAR1 antagonist -16.
COCCN(C(=O)COC(=O)/C=C/c1nc2ccccc2s1)c1c(N)n(Cc2ccccc2)c(=O)[nH]c1=O was read as TAAR1 agonist -1, GalR3 antagonist -3, OX1R antag-1 -35, OX1R antag-2 35, CHO parental Ca -24 and TAAR1 antagonist -22.
O=C(C[n+]1ccc(C(=O)NCc2ccccc2)cc1)c1ccc(F)cc1 was read as TAAR1 agonist 4, GalR3 antagonist 0 and TAAR1 antagonist -20.
`COc1ccc(CCNC(=O)c2ccc3c(c2)N(Cc2ccc(F)cc2)CCS3)c(OC)c1` gave TAAR1 agonist 16, GalR3 antagonist 1, OX1R antag-1 -12, OX1R antag-2 46*, CHO parental Ca -1 and TAAR1 antagonist 0.
`COc1cc2sc3cc(NCc4ccc(C)o4)ccc3c(=O)c2cc1OC` gave TAAR1 agonist 1, GalR3 antagonist -4, OX1R antag-1 4, OX1R antag-2 45*, CHO parental Ca -18 and TAAR1 antagonist 17.
`CC(=O)Nc1cccc(NC(=O)CSc2ncc(-c3ccccc3)[nH]2)c1` gave TAAR1 agonist 4, GalR3 antagonist -5, OX1R antag-1 10, OX1R antag-2 53*, CHO parental Ca 8 and TAAR1 antagonist -7.

Screening results: PubChem BioAssay, The Scripps Research Institute Molecular Screening Center
